Key:
Acetylcholinesterase = Acetylcholinesterase (Homo sapiens, UniProt P22303); assay: Inhibition of human recombinant AChE […] by Ellman's assay
Cholinesterase [1] = biological target: T1, Cholinesterase (Homo sapiens, UniProt P06276); assay: Inhibition of human recombinant BuChE by Ellman's assay
Procedure, shortened: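 Ellman assay at 25 °C with 125 pM recombinant human enzyme: AChE with acetylthiocholine iodide, BuChE with butyrylthiocholine, substrate at 0.53 mM. Buffer was 0.1 M phosphate pH 7.4 with 15 mM NaCl, NaN3, BSA and DTNB. Inhibitor was preincubated with enzyme for at least 30 min. Rate read at 414 nm for 20 min against an inhibitor-free 100% control. Generally at least triplicate; IC50 by nonlinear regression.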

Homo sapiens = species: Homo sapiens; assay: Selectivity ratio of IC50 for human recombinant BuChE to IC50 for human recombinant AChE
Cholinesterase [2] = biological target: T1, Cholinesterase; assay: Inhibition of human recombinant BuChE assessed as enzyme activity reversion at 100 uM by Ellman's assay
Cholinesterase [3] = biological target: T1, Cholinesterase; assay: Inhibition of human recombinant BuChE assessed as enzyme activity reversion at 10 uM by Ellman's assay

Sequence of Acetylcholinesterase (P22303 whole entry): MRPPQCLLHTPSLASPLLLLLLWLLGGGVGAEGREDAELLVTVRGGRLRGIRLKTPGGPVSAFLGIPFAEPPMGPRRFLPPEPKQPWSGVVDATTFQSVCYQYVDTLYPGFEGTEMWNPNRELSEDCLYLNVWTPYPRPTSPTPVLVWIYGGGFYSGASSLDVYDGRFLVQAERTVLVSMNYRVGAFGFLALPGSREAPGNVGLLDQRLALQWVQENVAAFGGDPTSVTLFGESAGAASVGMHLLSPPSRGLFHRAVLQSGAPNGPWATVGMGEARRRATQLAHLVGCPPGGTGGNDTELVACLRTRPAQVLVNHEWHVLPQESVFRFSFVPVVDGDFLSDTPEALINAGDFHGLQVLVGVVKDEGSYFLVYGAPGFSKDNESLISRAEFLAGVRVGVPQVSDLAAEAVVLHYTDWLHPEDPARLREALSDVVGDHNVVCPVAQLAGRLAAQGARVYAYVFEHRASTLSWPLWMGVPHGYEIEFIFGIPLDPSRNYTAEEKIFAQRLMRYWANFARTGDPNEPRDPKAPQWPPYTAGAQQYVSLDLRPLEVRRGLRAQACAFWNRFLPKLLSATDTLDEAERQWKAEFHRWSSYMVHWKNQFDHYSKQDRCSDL
T1 sequence (P06276 whole entry): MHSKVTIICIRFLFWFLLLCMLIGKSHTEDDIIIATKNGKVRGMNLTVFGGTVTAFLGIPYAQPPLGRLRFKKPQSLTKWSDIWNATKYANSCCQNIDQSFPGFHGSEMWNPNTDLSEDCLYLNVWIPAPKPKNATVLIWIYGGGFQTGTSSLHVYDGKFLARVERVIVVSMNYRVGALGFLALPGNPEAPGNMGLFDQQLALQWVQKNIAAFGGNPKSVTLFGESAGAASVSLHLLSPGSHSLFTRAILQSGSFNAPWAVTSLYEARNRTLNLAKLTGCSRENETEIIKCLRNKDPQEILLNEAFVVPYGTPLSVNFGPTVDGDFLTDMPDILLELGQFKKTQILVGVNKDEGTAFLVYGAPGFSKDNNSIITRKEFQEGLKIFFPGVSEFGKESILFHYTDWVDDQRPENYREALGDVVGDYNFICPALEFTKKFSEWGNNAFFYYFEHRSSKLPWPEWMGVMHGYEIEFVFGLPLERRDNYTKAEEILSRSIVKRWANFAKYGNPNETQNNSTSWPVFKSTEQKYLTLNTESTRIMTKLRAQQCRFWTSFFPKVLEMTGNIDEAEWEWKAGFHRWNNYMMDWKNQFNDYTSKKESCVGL

SMILES: CCC1=CC2Cc3nc4cc(Cl)ccc4c(Cl)c3C(C1)C2 (racemic)
- IC50 (Acetylcholinesterase): 19.2 µM

SMILES: CCC1=CC2Cc3nc4cnccc4c(N)c3C(C1)C2 (racemic)
- IC50 (Acetylcholinesterase): 0.664 µM

SMILES: CCC1=CC2Cc3nc4cc(Cl)ccc4c(NCCN=[N+]=[N-])c3C(C1)C2 (racemic)
- IC50 (Acetylcholinesterase): 0.0137 µM
- IC50 (Cholinesterase [1]): 0.824 µM
- Ratio IC50 (Homo sapiens): 60

SMILES: CC1=CC2Cc3nc4[nH]ncc4c(N)c3C(C1)C2 (racemic)
- IC50 (Acetylcholinesterase): 50 µM

SMILES: CCC1=CC2Cc3nc4ncccc4c(N)c3C(C1)C2 (racemic)
- IC50 (Acetylcholinesterase): 0.855 µM

SMILES: CC1=CC2Cc3nc4oc(C5CCC5)nc4c(N)c3C(C1)C2 (racemic)
- IC50 (Acetylcholinesterase): 27.1 µM

SMILES: CCC1=CC2Cc3nc4oc(C5CC5)nc4c(N)c3C(C1)C2 (racemic)
- IC50 (Acetylcholinesterase): 50 µM

SMILES: C#CCCCCCCN1CCc2cc(OC)c(OC)cc2C1c1ccc([N+](=O)[O-])cc1 (centres undefined)
- IC50 (Acetylcholinesterase): 2.92 µM
- inhibition (Cholinesterase [2]): < 1%

SMILES: CC1=CC2Cc3nc4cc(Cl)ccc4c(O)c3C(C1)C2 (racemic)
- IC50 (Acetylcholinesterase): 14.7 µM

SMILES: CC1=CC2Cc3nc4oc(C5CC5)nc4c(N)c3C(C1)C2 (racemic)
- IC50 (Acetylcholinesterase): 50 µM

SMILES: CC1=CC2Cc3nc4cc(Cl)ccc4c(NCCCl)c3C(C1)C2 (racemic)
- IC50 (Acetylcholinesterase): 0.0433 µM

SMILES: CSc1n[nH]c2nc3c(c(N)c12)C1CC(C)=CC(C3)C1 (racemic)
- IC50 (Acetylcholinesterase): 50 µM

SMILES: CC1=CC2Cc3nc4cc(Cl)ccc4c(Cl)c3C(C1)C2 (racemic)
- IC50 (Acetylcholinesterase): 22.4 µM

SMILES: COc1cc2c(cc1OC)C(c1cccc([N+](=O)[O-])c1)N(CCCCCCc1cn(CCNc3c4c(nc5cc(Cl)ccc35)CC3C=C(C)CC4C3)nn1)CC2 (racemic)
- IC50 (Acetylcholinesterase): 0.00395 µM
- Ratio IC50 (Homo sapiens): > 10000
- inhibition (Cholinesterase [3]): 6%

SMILES: CC1=CC2Cc3nc4oc(C)c(C)c4c(N)c3C(C1)C2 (racemic)
- IC50 (Acetylcholinesterase): 4.78 µM

SMILES: CC1=CC2Cc3nc4ncccc4c(N)c3C(C1)C2 (racemic)
- IC50 (Acetylcholinesterase): 0.81 µM
- IC50 (Cholinesterase [1]): 0.342 µM
- Ratio IC50 (Homo sapiens): 0.4

SMILES: COc1cc2nc3c(c(N)c2cc1OC)C1CC(C)=CC(C3)C1 (racemic)
- IC50 (Acetylcholinesterase): 11.7 µM

SMILES: CCC1=CC2Cc3nc4cc(Cl)ccc4c(NCCO)c3C(C1)C2 (racemic)
- IC50 (Acetylcholinesterase): 0.00675 µM
- IC50 (Cholinesterase [1]): 3.64 µM
- Ratio IC50 (Homo sapiens): 540

SMILES: CCC1=CC2Cc3nc4oc(C)c(C)c4c(N)c3C(C1)C2 (racemic)
- IC50 (Acetylcholinesterase): 6.45 µM

SMILES: C#CCCCCCCN1CCc2cc(OC)c(OC)cc2C1c1cccc([N+](=O)[O-])c1 (centres undefined)
- IC50 (Acetylcholinesterase): 8.08 µM
- inhibition (Cholinesterase [2]): < 1%

SMILES: CC1=CC2Cc3nc4cc(Cl)ccc4c(NC(=O)CCl)c3C(C1)C2 (racemic)
- IC50 (Acetylcholinesterase): 2.51 µM

SMILES: CC1=CC2Cc3nc4cc(Cl)ccc4c(NCCN=[N+]=[N-])c3C(C1)C2 (racemic)
- IC50 (Acetylcholinesterase): 0.00869 µM
- IC50 (Cholinesterase [1]): 2.35 µM
- Ratio IC50 (Homo sapiens): 270

SMILES: CCC1=CC2Cc3nc4cc(Cl)ccc4c(N)c3[C@@H](C1)C2 [HUPRINE X]
- IC50 (Acetylcholinesterase): 0.0011 µM

SMILES: CCCSc1nc2nc3c(c(N)c2s1)C1CC(C)=CC(C3)C1 (racemic)
- IC50 (Acetylcholinesterase): 7.69 µM

SMILES: CCC1=CC2Cc3nc4cc(OC)c(OC)cc4c(N)c3C(C1)C2 (racemic)
- IC50 (Acetylcholinesterase): 5.1 µM

SMILES: CC1=CC2Cc3nc4cc(Cl)ccc4c(NCCO)c3C(C1)C2 (racemic)
- IC50 (Acetylcholinesterase): 0.00966 µM

SMILES: CCCSc1nc2nc3c(c(N)c2s1)C1CC(CC)=CC(C3)C1 (racemic)
- IC50 (Acetylcholinesterase): 7.27 µM

Source: ChEMBL document CHEMBL1154060, “Synthesis and structure-activity relationship of Huprine derivatives as human acetylcholinesterase inhibitors” (Bioorg Med Chem, 2009)
